Data on 18 molecules can be found in ChEMBL document CHEMBL4834456, “Discovery of 3,4-dihydrobenzo[f][1,4]oxazepin-5(2H)-one derivatives as a new class of ROCK inhibitors for the treatment of glaucoma” (Bioorg Med Chem Lett, 2021).

Data set [1] concerns the target T1, Rho-associated protein kinase 1 (Homo sapiens, UniProt Q13464). The experiment in a line: Inhibition of wild type partial length human ROCK1 (M1 to R415 residues) expressed in mammalian expression system by Euro-fins kinase profiler assay. The method, boiled down:
(§1)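 IC50 values from the Eurofins Kinase Profiler service; averages of two independent experiments, mean ± SD.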
Target sequence in this assay (Q13464 whole entry, the tested form may be a part): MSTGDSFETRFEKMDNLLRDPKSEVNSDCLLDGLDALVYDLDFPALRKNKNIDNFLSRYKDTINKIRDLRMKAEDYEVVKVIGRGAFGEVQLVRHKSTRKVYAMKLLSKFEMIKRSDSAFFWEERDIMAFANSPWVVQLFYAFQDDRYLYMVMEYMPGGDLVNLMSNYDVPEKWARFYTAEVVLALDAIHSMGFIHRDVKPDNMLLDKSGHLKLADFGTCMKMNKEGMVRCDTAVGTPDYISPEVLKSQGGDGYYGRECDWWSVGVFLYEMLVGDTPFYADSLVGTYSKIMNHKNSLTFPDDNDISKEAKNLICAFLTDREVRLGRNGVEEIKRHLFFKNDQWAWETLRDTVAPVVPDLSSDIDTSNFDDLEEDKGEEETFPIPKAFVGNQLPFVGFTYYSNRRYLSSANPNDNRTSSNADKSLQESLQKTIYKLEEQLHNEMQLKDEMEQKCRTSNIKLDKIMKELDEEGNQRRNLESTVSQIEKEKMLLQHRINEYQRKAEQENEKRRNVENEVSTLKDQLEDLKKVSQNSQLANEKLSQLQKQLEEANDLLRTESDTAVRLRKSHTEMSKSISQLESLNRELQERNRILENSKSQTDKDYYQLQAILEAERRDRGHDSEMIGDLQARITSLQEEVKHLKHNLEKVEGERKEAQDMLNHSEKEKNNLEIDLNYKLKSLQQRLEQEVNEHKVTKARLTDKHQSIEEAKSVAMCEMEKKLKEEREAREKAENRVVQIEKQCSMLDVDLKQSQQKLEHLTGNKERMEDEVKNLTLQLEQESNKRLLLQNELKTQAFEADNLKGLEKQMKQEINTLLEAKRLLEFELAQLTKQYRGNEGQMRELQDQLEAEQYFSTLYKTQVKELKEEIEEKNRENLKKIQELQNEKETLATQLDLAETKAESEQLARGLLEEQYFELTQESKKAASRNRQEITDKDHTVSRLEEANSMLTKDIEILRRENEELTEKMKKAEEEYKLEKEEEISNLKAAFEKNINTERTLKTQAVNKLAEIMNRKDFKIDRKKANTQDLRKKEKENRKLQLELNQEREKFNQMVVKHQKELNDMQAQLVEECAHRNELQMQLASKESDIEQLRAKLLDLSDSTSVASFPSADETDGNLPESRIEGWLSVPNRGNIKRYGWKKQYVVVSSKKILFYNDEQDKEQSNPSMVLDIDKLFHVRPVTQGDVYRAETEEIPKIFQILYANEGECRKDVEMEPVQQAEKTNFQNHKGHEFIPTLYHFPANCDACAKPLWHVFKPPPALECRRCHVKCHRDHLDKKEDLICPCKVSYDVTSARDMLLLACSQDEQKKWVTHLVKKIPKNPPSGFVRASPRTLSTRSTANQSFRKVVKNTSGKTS

For data set [2], the target named is T2, Rho-associated protein kinase 2 (Homo sapiens, UniProt O75116). Nature of the data set: Inhibition of wild type partial length human ROCK1 (M1 to T431 residues) expressed in Mammalian expression system by Euro-fins kinase profiler assay. The method, boiled down: as §1
Target sequence in this assay (O75116 whole entry, the tested form may be a part): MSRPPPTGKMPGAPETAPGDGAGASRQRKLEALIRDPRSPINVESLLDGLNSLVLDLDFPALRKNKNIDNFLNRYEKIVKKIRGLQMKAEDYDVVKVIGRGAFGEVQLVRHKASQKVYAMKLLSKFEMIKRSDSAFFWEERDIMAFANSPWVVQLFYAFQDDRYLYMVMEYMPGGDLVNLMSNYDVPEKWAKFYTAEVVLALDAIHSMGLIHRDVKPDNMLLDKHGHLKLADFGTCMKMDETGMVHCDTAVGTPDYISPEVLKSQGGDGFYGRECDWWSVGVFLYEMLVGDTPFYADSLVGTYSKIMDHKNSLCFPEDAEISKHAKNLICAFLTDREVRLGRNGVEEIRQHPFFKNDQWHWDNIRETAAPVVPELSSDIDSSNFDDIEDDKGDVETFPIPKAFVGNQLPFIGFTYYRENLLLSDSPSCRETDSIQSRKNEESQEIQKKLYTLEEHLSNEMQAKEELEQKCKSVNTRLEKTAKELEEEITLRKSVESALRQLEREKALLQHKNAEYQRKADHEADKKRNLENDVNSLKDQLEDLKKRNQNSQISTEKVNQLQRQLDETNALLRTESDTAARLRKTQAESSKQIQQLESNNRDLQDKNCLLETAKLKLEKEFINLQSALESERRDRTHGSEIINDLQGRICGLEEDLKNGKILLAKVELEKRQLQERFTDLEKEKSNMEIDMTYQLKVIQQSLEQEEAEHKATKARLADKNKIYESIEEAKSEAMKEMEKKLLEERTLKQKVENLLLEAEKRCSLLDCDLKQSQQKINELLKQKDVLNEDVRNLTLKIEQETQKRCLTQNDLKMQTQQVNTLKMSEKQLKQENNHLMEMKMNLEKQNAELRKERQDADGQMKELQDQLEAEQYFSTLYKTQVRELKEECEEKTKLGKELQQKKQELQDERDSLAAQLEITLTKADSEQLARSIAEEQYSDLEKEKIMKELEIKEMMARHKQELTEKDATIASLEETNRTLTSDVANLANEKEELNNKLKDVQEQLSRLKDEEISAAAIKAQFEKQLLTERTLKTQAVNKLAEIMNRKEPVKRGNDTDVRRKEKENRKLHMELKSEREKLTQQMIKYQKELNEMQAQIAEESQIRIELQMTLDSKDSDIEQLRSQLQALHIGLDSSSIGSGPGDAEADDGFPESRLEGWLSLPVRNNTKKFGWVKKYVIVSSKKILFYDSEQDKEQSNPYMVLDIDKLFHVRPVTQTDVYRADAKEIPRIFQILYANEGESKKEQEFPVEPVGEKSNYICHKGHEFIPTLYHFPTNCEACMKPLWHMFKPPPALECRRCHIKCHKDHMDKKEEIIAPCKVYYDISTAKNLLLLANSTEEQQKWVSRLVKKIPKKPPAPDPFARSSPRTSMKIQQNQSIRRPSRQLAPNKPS
Data set [3] relates to SH-SY5Y. The experiment in a line: Inhibition of human ROCK in human SH-SY5Y cells assessed as inhibition of phosphorylation of MYPT1 at 0.1 to 1 uM measured after 12 hrs by western blot assay. The format is cell-based. Conditions: dose 0.1-1 µM. In outline:
(§2)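 SH-SY5Y cells exposed to compound at 0.1, 0.3 and 1 µM for 12 h. Phospho-MYPT1 assessed by western blot, with immunoblots quantified. Significance versus untreated control by t test.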
Background: A western blot detects proteins with antibodies after separation by electrophoresis.

For data set [4], the target named is LIM domain kinase 2 (Homo sapiens) (UniProt P53671). Nature of the data set: Inhibition of LIMK2 (unknown origin) at 10 uM. In outline:
(§3)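 Kinase selectivity panel of 100 representative kinases, each tested at a fixed 10 µM; inhibition rate recorded per kinase. Values are averages of two independent experiments, mean ± SD.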

Another data set relates to Oryctolagus cuniculus. Nature of the data set: Antiglaucoma activity in topically treated NZW rabbits assessed as reduction of intra ocular pressure measured after 1 hr relative to control. Format: functional. Also on record: scale not given: the % may be the effect or the level left. In outline: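 Ocular normotensive NZW rabbits received 0.3% eye drops topically in one eye and vehicle in the contralateral eye. IOP was followed over several hours after instillation and expressed as reduction from baseline, with the 1 h reading compared against vehicle.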

For data set [5], the target named is T2, Rho-associated protein kinase 2. Nature of the data set: Inhibition of ROCK2 (unknown origin) at 10 uM. The method, boiled down: as §3
Target sequence in this assay (O75116 whole entry, looked up, the tested form may be a part): as the sequence (O75116 whole entry, the tested form may be a part) above
Data set [6] addresses T1, Rho-associated protein kinase 1. Nature of the data set: Inhibition of ROCK1 (unknown origin) at 10 uM. In outline: as §3
Target sequence in this assay (Q13464 2-1354 limits assumed): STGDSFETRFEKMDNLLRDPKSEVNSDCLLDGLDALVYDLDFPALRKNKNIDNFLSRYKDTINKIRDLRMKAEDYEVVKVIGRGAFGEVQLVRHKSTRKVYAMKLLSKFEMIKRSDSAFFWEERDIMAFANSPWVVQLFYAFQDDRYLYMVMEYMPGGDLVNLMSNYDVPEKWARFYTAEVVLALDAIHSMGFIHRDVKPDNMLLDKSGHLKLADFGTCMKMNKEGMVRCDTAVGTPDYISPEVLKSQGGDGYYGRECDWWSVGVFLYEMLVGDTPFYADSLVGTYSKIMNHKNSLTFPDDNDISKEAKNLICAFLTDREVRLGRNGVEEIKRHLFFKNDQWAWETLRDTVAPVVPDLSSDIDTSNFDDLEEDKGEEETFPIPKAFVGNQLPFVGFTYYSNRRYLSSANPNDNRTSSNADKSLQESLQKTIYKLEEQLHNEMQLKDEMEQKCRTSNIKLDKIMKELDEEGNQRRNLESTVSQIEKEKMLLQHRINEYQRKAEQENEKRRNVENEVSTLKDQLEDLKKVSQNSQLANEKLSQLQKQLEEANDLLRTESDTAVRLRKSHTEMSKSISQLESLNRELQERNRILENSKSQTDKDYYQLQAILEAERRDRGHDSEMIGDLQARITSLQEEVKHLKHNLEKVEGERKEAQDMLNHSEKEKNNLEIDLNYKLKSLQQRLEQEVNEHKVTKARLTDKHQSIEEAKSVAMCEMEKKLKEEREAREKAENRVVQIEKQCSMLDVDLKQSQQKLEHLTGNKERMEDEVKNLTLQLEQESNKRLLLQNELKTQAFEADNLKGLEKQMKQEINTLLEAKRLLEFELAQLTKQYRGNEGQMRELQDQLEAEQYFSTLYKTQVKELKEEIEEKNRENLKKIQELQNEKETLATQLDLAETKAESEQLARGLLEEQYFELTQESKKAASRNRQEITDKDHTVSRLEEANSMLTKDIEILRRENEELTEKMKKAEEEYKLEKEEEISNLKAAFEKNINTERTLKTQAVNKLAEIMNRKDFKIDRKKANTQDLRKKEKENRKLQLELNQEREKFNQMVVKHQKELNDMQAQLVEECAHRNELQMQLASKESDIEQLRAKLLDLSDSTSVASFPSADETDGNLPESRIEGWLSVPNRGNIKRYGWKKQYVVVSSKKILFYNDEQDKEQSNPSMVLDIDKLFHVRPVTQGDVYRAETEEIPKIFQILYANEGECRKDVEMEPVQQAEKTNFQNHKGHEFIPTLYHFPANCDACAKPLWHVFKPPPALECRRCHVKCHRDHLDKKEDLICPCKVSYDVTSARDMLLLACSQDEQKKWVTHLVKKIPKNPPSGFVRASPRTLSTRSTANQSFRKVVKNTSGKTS
Data set [7] relates to SH-SY5Y. Nature of the data set: Effect on MYPT1 expression in human SH-SY5Y cells at 0.1 to 1 uM measured after 12 hrs by western blot assay. Format: functional, cell-based. Conditions: dose 0.1-1 µM. In outline: as §2
The nature of data set [8]: Toxicity in topically treated NZW rabbit assessed as hyperaemia measured after 3 hrs. Also on record: species or system Oryctolagus cuniculus. Conditions: in vivo, topical_or_ocular.

The source made the active and inactive calls. The calls are words filed in the database; no cut-off is given here.

Sequence of LIM domain kinase 2 (Homo sapiens) (P53671 whole entry, looked up, the tested form may be a part): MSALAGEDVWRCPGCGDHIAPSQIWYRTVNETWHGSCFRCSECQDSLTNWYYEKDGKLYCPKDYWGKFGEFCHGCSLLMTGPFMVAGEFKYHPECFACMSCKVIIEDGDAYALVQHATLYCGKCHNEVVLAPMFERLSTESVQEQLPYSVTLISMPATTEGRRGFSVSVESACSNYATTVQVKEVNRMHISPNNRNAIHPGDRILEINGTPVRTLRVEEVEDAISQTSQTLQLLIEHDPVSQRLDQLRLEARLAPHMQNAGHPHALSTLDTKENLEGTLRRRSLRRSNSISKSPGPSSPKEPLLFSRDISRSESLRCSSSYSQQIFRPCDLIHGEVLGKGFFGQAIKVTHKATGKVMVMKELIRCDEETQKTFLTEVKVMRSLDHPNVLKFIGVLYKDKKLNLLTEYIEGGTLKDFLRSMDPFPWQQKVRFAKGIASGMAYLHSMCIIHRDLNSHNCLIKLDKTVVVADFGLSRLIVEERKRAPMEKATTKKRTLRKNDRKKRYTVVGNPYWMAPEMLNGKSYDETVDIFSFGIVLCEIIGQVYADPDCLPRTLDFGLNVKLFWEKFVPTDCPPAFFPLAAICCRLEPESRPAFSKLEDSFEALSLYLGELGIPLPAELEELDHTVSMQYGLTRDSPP

For the molecule `COc1cccc(CN2CCCc3cc(-c4ccc5[nH]ncc5c4)ccc3C2=O)c1`, the half-inhibitory concentration (IC50) in data set [1] was > 10000 nM; in [2], 2110 nM.
Taken in the same sequence, the figures for `COc1cccc(CN2CCOc3cc(-c4cncnc4)ccc3C2=O)c1` were > 10000 nM and > 10000 nM.
On to `COc1cccc(CN2CCOc3cc(-c4ccnc(N)c4)ccc3C2=O)c1`, for which the IC50 stood at 1140 nM in data set [1] and 15 nM in data set [2].
Taken in the same sequence, the figures for `COc1cccc(CN2CCOc3cc(-c4ccc5c(c4)OCO5)ccc3C2=O)c1` were > 10000 nM and > 10000 nM.
Taken in the same sequence, the figures for `O=Cc1cccc(CN2CCOc3cc(-c4ccncc4)ccc3C2=O)c1` were 668 nM and 29 nM.
As to `COc1cccc(CN2COc3cc(-c4ccc5[nH]ncc5c4)ccc3C2=O)c1`, the results for the IC50 in data set [1] and in data set [2] were 1460 nM and 434 nM, respectively.
For `COc1cccc(CN2CC(C)(C)Oc3cc(-c4ccc5[nH]ncc5c4)ccc3C2=O)c1`, the IC50 in [1] is 6010 nM; in data set [2], 749 nM.
Taken in the same sequence, the figures for `COc1cccc(CN2CCOc3cc(-c4cnc5[nH]ccc5c4)ccc3C2=O)c1` were > 10000 nM and 5530 nM.
The like results for `COc1cc(CN2CCOc3cc(-c4ccncc4)ccc3C2=O)cc(OC)c1` were, in that order, 4490 nM and 217 nM.
The like results for `COc1cccc(CN2CCOc3cc(-c4ccnc5[nH]ccc45)ccc3C2=O)c1` were, in that order, 103 nM and 15 nM.
For the molecule `O=C1c2ccc(-c3ccncc3)cc2OCCN1Cc1cccc(OC(F)(F)F)c1`, the concentration for half-maximal inhibition (IC50) in data set [1] was 9240 nM; in data set [2], 495 nM.
Turning to `COc1cccc(CN2CCOc3cc(-c4ccc(N)nc4)ccc3C2=O)c1`, the IC50 in [1] and in [2] was > 10000 nM each time.
Consider `COc1cccc(CN2CCOc3cc(-c4ccncc4)ccc3C2=O)c1`, for which the inhibition entry (in the data set on SH-SY5Y [3]; in [4]; in data set [5]; in [6]) was “Active” in each case. The figures for the Activity (with Oryctolagus cuniculus; in data set [8]) were 34.3% and “Non-Toxic”, respectively. The IC50 in [1] came out at 93 nM; in data set [2], 3 nM. The result in the data set with SH-SY5Y [7] was inactive.
Regarding `N#Cc1cccc(CN2CCOc3cc(-c4ccncc4)ccc3C2=O)c1`, the IC50 was 3100 nM in data set [1] and 50 nM in data set [2].
Taken in the same sequence, the figures for `COc1cccc(CN2CCOc3cc(-c4ccc5[nH]ncc5c4)ccc3C2=O)c1` were 1080 nM and 182 nM.
Taken in the same sequence, the figures for `COC(=O)c1cccc(CN2CCOc3cc(-c4ccncc4)ccc3C2=O)c1` were 208 nM and 9 nM.
In the case of `COc1cccc(CN2CCOc3ccc(-c4ccncc4)cc3C2=O)c1`, the IC50 in [1] is > 10000 nM; in [2], 761 nM.
Taken in the same sequence, the figures for `O=C1c2ccc(-c3ccncc3)cc2OCCN1Cc1cccc(C(F)(F)F)c1` were 1960 nM and 133 nM.

A word on the IC50: it is the point on the concentration scale where inhibition reaches its midpoint.
